Source: ChEMBL document CHEMBL4627416, “Generation of Leads for γ-Secretase Modulation” (J Med Chem, 2020)
One block for each molecule: values may come before it. Activity calls are given as the source filed them. No cut-off for these calls is given here.

Key:
Gamma-secretase = assay: Modulation of gamma secretase in HEK293 cells transfected with human APP with Swedish and London familial AD mutation assessed as reduction in Abeta42 levels incubated for 5 hrs by sandwich immuno-assay; type: cell-based
HEK293 = assay: Effect on total Abeta40 levels in HEK293 cells transfected with human APP with Swedish and London familial AD mutation incubated for 5 hrs by sandwich immuno-assay; type: functional, cell-based; conditions: HEK293, 5 h
[1] = Selectivity index, ratio of IC50 for effect on total Abeta40 levels in HEK293 cells transfected with human APP with Swedish and London familial AD mutation incubated for 5 hrs by sandwich immuno-assay to IC50 for modulation of gamma secretase in HEK293 cells transfected with human APP with Swedish and London familial AD mutation assessed as reduction in Abeta42 levels incubated for 5 hrs by sandwich immuno-assay
[2] = Apparent permeability of the compound; type: ADME; conditions: not told
[3] = target: Voltage-gated inwardly rectifying potassium channel KCNH2 (Homo sapiens, UniProt Q12809); assay: Inhibition of MK499 binding to human ERG
[4] = target: T1, Nuclear receptor subfamily 1 group I member 2 (Homo sapiens, UniProt O75469); assay: Inhibition of PXR (unknown origin); type: ADME
T1 sequence (O75469 whole entry): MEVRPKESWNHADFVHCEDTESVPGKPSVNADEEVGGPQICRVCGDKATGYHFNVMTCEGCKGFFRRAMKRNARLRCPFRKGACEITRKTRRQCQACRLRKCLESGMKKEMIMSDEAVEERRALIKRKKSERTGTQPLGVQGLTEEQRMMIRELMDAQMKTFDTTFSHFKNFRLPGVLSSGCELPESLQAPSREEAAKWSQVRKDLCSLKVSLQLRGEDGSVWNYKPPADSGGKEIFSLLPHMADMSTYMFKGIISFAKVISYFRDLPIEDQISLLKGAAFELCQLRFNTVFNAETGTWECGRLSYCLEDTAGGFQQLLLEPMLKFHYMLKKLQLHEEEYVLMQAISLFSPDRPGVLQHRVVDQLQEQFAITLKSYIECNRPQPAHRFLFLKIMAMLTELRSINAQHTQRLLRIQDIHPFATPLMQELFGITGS

Cytochrome P450 3A4 = Cytochrome P450 3A4 (Homo sapiens, UniProt P08684); assay: Inhibition of CYP3A4 (unknown origin); type: ADME
Cytochrome P450 2C9 = Cytochrome P450 2C9 (Homo sapiens, UniProt P11712); assay: Inhibition of CYP2C9 (unknown origin); type: ADME
Cytochrome P450 2D6 = Cytochrome P450 2D6 (Homo sapiens, UniProt P10635); assay: Inhibition of CYP2D6 (unknown origin); type: ADME
Rattus norvegicus [5] = assay: Reduction of Abeta42 protein level in CD rat at 30 mg/kg, po measured after 3 hrs relative to control; type: functional; parameters: scale not given: the % may be the effect or the level left
Method in brief: (§1)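 Male CD rats given a single oral dose (1-30 mg/kg). CSF Aβ42 measured 3 h after the dose and expressed as reduction relative to control levels. In the dose-response study, geometric means are of 29 animals (3 and 10 mg/kg groups) and 10 animals (30 mg/kg group).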

Rattus norvegicus [6] = assay: Reduction of Abeta42 protein level in CD rat at 10 mg/kg, po measured after 3 hrs relative to control; type: functional; parameters: scale not given: the % may be the effect or the level left; method in brief: as §1
Rattus norvegicus [7] = assay: Reduction of Abeta42 protein level in CD rat at 3 mg/kg, po measured after 3 hrs relative to control; type: functional; parameters: scale not given: the % may be the effect or the level left; method in brief: as §1
[8] = Drug level in plasma of CD rat at 30 mg/kg, po measured after 3 hrs; type: ADME, organism-based
Method in brief: (§2)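 Male CD rats dosed orally at 3, 10 or 30 mg/kg. Total drug concentrations measured in plasma and brain 3 h after the dose. Values are geometric means of 10 (3 mg/kg), 15 (10 mg/kg) and 5 (30 mg/kg) animals.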

[9] = Drug level in plasma of CD rat at 10 mg/kg, po measured after 3 hrs; type: ADME, organism-based; method in brief: as §2
[10] = Drug level in plasma of CD rat at 3 mg/kg, po measured after 3 hrs; type: ADME, organism-based; method in brief: as §2
[11] = Drug level in brain of CD rat at 30 mg/kg, po measured after 3 hrs; type: ADME, organism-based; conditions: read-out: Drug uptake; method in brief: as §2
[12] = Drug level in brain of CD rat at 10 mg/kg, po measured after 3 hrs; type: ADME, organism-based; conditions: read-out: Drug uptake; method in brief: as §2
[13] = Drug level in brain of CD rat at 3 mg/kg, po measured after 3 hrs; type: ADME, organism-based; conditions: read-out: Drug uptake; method in brief: as §2
[14] = AUC (0 to infinity) in CD rat at 2 mg/kg, po; type: ADME, organism-based; parameters: dose 2 mg/kg, route oral, time infinity; conditions: in vivo
Method in brief: (§3)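 Male CD rats, single 2 mg/kg oral dose. Plasma drug concentration-time profile used for AUC(0-∞), Cmax and oral bioavailability (F%). Values are the average of two experiments.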

[15] = Cmax in CD rat at 2 mg/kg, po; type: ADME, organism-based; parameters: dose 2 mg/kg, route oral; conditions: in vivo; method in brief: as §3
[16] = Oral bioavailability CD rat at 2 mg/kg; type: ADME, organism-based; conditions: in vivo; method in brief: as §3
[17] = Protein binding in rat plasma; type: ADME, cell-free; conditions: read-out: PPB (converted)
[18] = Clearance in CD rat at 1 mg/kg, iv; type: ADME, organism-based; conditions: in vivo
Method in brief: (§4)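 Male CD rats, single 1 mg/kg intravenous dose. Clearance, steady-state volume of distribution and mean residence time taken from the plasma concentration-time data. Values are the average of two experiments.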

[19] = Volume of distribution at steady state in CD rat at 1 mg/kg, iv; type: ADME, organism-based; conditions: in vivo, read-out: Vdss; method in brief: as §4
[20] = MRT in CD rat at 1 mg/kg, iv; type: ADME, organism-based; conditions: in vivo; method in brief: as §4
[21] = tested on: rat MDR1A (P-glycoprotein); assay: Efflux ratio in pig LLC-PK1 cells transfected with rat MDR1A; type: ADME, cell-based, Sus scrofa
Method in brief: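 Rat P-gp efflux measured in LLC-PK1 cells transfected with rat MDR1A. Reported as the ratio of B-to-A over A-to-B transport.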

Rattus norvegicus [22] = assay: Reduction of Abeta42 protein level in CD rat at 3 to 30 mg/kg, po measured after 3 hrs relative to control; type: functional, organism-based; method in brief: as §1
Rattus norvegicus [23] = assay: Reduction of Abeta42 protein level in CD rat at 1 mg/kg, po measured after 3 hrs relative to control; type: functional, organism-based; method in brief: as §1

Chain of Cytochrome P450 2C9 (P11712 whole entry): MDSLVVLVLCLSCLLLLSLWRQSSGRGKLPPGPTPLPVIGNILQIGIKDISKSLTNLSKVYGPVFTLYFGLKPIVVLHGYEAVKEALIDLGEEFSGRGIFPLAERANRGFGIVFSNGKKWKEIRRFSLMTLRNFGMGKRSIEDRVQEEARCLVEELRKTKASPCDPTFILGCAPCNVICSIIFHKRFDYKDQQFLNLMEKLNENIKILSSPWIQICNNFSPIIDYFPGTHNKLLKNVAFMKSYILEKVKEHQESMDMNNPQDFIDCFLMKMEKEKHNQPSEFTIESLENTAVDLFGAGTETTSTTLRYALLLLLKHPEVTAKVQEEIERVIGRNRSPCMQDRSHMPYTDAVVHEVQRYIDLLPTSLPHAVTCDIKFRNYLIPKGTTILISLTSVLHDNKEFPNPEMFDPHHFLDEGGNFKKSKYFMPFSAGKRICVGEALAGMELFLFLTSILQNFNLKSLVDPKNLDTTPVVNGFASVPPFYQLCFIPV
Chain of Cytochrome P450 3A4 (P08684 whole entry): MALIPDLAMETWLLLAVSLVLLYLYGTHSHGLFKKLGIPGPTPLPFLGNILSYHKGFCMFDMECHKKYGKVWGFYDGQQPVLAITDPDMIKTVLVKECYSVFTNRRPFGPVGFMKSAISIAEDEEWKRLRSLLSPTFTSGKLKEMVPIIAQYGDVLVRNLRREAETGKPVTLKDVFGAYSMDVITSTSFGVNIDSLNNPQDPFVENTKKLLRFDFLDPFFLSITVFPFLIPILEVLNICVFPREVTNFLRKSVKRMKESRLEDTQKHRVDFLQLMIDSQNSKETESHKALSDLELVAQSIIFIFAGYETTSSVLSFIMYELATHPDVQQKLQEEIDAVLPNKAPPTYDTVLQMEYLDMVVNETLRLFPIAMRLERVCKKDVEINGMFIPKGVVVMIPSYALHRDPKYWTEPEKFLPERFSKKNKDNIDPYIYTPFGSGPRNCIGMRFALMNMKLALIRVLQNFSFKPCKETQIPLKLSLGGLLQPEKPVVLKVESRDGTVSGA
Chain of Voltage-gated inwardly rectifying potassium channel KCNH2 (Q12809 whole entry): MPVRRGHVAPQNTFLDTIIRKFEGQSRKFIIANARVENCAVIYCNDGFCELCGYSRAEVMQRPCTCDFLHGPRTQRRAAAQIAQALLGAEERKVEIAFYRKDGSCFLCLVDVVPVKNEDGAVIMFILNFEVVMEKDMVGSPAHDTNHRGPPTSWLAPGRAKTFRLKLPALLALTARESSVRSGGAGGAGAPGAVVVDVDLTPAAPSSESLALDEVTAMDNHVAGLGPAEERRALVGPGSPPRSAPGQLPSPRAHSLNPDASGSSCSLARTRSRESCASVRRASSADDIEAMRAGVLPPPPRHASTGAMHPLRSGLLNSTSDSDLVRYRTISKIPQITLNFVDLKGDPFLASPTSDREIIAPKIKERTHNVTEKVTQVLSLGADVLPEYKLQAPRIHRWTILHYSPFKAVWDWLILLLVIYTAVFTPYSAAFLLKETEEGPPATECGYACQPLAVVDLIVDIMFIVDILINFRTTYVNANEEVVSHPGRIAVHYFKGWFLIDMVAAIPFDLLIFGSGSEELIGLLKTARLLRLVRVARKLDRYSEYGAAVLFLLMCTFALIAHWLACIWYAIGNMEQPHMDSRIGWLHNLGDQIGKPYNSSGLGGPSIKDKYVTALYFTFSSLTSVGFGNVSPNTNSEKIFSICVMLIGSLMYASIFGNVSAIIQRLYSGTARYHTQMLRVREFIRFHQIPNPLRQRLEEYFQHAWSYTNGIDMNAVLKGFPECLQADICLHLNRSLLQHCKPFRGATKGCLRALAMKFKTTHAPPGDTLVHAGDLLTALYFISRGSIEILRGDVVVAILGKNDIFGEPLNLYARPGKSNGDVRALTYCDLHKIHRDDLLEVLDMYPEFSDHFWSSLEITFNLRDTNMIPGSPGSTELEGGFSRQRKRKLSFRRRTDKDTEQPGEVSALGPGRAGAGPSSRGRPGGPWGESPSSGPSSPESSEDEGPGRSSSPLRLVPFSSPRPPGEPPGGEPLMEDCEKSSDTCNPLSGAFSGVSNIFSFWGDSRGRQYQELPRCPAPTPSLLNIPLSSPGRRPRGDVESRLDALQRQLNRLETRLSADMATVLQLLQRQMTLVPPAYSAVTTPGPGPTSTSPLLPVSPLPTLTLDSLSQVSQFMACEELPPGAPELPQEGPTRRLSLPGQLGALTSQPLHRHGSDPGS
Chain of Cytochrome P450 2D6 (P10635 whole entry): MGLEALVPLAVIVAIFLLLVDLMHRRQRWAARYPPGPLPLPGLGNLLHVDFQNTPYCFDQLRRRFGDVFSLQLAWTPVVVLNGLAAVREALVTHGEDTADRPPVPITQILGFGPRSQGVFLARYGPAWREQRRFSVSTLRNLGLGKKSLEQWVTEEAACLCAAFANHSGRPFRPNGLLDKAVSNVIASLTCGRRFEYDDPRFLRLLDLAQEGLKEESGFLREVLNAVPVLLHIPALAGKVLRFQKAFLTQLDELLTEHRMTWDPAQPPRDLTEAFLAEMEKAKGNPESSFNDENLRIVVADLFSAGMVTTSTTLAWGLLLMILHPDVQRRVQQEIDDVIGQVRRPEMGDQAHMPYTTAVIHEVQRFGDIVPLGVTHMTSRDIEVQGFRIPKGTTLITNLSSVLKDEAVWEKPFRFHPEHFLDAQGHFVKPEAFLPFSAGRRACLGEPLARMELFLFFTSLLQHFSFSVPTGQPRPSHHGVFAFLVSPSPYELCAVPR

SMILES: COc1cc(C2=CC3=NOC(CO)(c4ccc(F)cc4)N3CCO2)ccc1-n1cnc(C)c1 (stereo not given)
IC50 (Gamma-secretase): 0.512 µM

SMILES: COc1cc(C2=NOCC3C(Oc4ccc(Cl)cc4C(F)(F)F)CCCN23)ccc1-n1cnc(C)c1 (stereo not given)
IC50 (Gamma-secretase): 0.015 µM

SMILES: COc1cc(-c2nnc3n2CCCN3C(C)c2cc(F)c(F)c(F)c2)ccc1-n1cnc(C)c1 (stereo not given)
IC50 (Gamma-secretase): 0.116 µM

SMILES: CCC(NC(=O)/C=C/c1ccc(-n2cnc(C)c2)c(OC)c1)c1ccc(F)cc1 (stereo not given)
IC50 (Gamma-secretase): 0.462 µM

SMILES: COc1cc(/C=C2\CCCN3C2=NO[C@]3(CO)c2ccc(F)cc2)ccc1-n1cnc(C)c1
IC50 (Gamma-secretase): 0.029 µM

SMILES: COc1cc(C2=NOCC3C(Oc4cc(F)cc(F)c4)CCCN23)ccc1-n1cnc(C)c1 (stereo not given)
IC50 (Gamma-secretase): 0.4 µM

SMILES: COc1cc(C2=CC3=NO[C@H](c4cc(F)c(F)c(F)c4)CN3CCC2)ccc1-n1cnc(C)c1
IC50 (Gamma-secretase): 0.107 µM | IC50 (HEK293): 14 µM | Papp [2]: 22 ×10⁻⁶ cm/s | IC50 [3]: 3.35 µM | IC50 [4]: > 30 µM | IC50 (Cytochrome P450 3A4): 34 µM | IC50 (Cytochrome P450 2C9): 18 µM | IC50 (Cytochrome P450 2D6): 48 µM | Activity (Rattus norvegicus [5]): 52% | concentration at 3 h [8]: 14.2 µM | concentration at 3 h [11]: 2.1 µM

SMILES: COc1cc(C(=O)N2CCCC(Cc3ccc(F)cc3)C2)ccc1-n1cnc(C)c1 (stereo not given)
IC50 (Gamma-secretase): 1.55 µM

More lines, main results first:

IC50 (Gamma-secretase): 0.048 µM
SMILES: COc1cc(/C=C2\CCCN3CC(c4cc(F)c(F)c(F)c4)ON=C23)ccc1-n1cnc(C)c1 (stereo not given)

IC50 (Gamma-secretase): 9.29 µM
SMILES: COc1cc(/C=C2\CCCN3C2=NO[C@@H](c2cc(F)cc(F)c2)[C@@H]3C)ccc1-n1cnc(C)c1
IC50 (HEK293): > 20 µM

IC50 (Gamma-secretase): 0.069 µM
SMILES: COc1cc(/C=C2\CCCN3C2=NO[C@H](c2cc(F)c(F)c(F)c2)[C@@H]3CO)ccc1-n1cnc(C)c1
IC50 (HEK293): 15 µM | Ratio IC50 [1]: 221

IC50 (Gamma-secretase): 0.037 µM
SMILES: COc1cc(/C=C2\CCCN3C2=NOC[C@@H]3c2cc(F)c(F)c(F)c2)ccc1-n1cnc(C)c1

IC50 (Gamma-secretase): 0.052 µM | Papp [2]: 17 ×10⁻⁶ cm/s | IC50 [4]: 15 µM | IC50 (Cytochrome P450 3A4): 16 µM | IC50 (Cytochrome P450 2C9): 33 µM | IC50 (Cytochrome P450 2D6): 49 µM | concentration at 3 h [8]: 8.8 µM | concentration at 3 h [9]: 4.83 µM | concentration at 3 h [10]: 0.91 µM | concentration at 3 h [11]: 7.5 µM | concentration at 3 h [12]: 4.2 µM | concentration at 3 h [13]: 0.81 µM | AUC(0-inf) [14]: 8 µM·h | Cmax [15]: 1.3 µM | bioavailability [16]: 79% | fraction unbound [17]: 0.005 | clearance [18]: 10 mL/min/kg | Vd [19]: 1.1 L/kg | MRT [20]: 1.7 h | efflux ratio [21]: 2.46
SMILES: COc1cc(/C=C2\CCCN3C2=NO[C@H](c2cc(F)cc(F)c2)[C@@H]3C)ccc1-n1cnc(C)c1
IC50 (HEK293): 12 µM | Ratio IC50 [1]: 248 | IC50 [3]: 2.01 µM | Activity (Rattus norvegicus [5]): 73% | Activity (Rattus norvegicus [6]): 52% | Activity (Rattus norvegicus [7]): 24% | Activity (Rattus norvegicus [22]): Dose-dependent effect | Activity (Rattus norvegicus [23]): inactive

IC50 (Gamma-secretase): 0.143 µM | Papp [2]: 23 ×10⁻⁶ cm/s | IC50 [4]: > 15 µM | IC50 (Cytochrome P450 3A4): 30 µM | IC50 (Cytochrome P450 2C9): 8 µM | IC50 (Cytochrome P450 2D6): 8 µM | concentration at 3 h [8]: 1.4 µM | concentration at 3 h [11]: 1.3 µM
SMILES: COc1cc(C2=CC3=NOC[C@H](c4cc(F)c(F)c(F)c4)N3CCC2)ccc1-n1cnc(C)c1
IC50 (HEK293): 16 µM | IC50 [3]: 2.61 µM

IC50 (Gamma-secretase): 0.039 µM
SMILES: COc1cc(/C=C2\CCCN3C2=NOCC[C@@H]3c2cc(F)c(F)c(F)c2)ccc1-n1cnc(C)c1

IC50 (Gamma-secretase): 0.113 µM
SMILES: COc1cc(/C=C2\CCCN3C2=NO[C@H](c2cc(F)cc(F)c2)[C@@H]3C(C)C)ccc1-n1cnc(C)c1
IC50 (HEK293): 19 µM | Ratio IC50 [1]: 174

IC50 (Gamma-secretase): 0.055 µM | Papp [2]: 14 ×10⁻⁶ cm/s | IC50 [4]: > 10 µM | IC50 (Cytochrome P450 3A4): 29 µM | IC50 (Cytochrome P450 2C9): 37 µM | IC50 (Cytochrome P450 2D6): 49 µM | concentration at 3 h [8]: 13.1 µM | concentration at 3 h [11]: 11.1 µM
SMILES: COc1cc(/C=C2\CCCN3C2=NO[C@H](c2cc(F)c(F)c(F)c2)[C@@H]3C)ccc1-n1cnc(C)c1
IC50 (HEK293): > 20 µM | Ratio IC50 [1]: >367 | IC50 [3]: 1.61 µM | Activity (Rattus norvegicus [5]): 80%

IC50 (Gamma-secretase): 0.033 µM
SMILES: COc1cc(/C=C2\CCCN3C2=NOC[C@@H]3c2ccc(F)cc2)ccc1-n1cnc(C)c1
